# From ChEMBL document CHEMBL4145508 (Eur J Med Chem, 2018)
# Activity calls are given as the source filed them. No cut-off for these calls is given here.
# What was measured:
# Neuraminidase [1] = biological target: T1, Neuraminidase (Influenza A virus, UniProt B4URF0); parameters: species or system chicken/china/1220/2012(H5N1)
# Neuraminidase [2] = biological target: T1, Neuraminidase; parameters: species or system duck/Guangdong/674/2014(H5N6)
# Influenza A virus [3] = assay: Antiviral activity against influenza A virus chicken/china/1220/2012(H5N1) infected in chicken embryo fibroblasts assessed as reduction in viral cytopathic effect preincubated with virus for 1 hr followed by viral infection measured after 2 days by CCK-8 assay; assay type: functional, organism-based
# Influenza A virus [4] = assay: Antiviral activity against influenza A virus duck/Guangdong/674/2014(H5N6) infected in chicken embryo fibroblasts assessed as reduction in viral cytopathic effect preincubated with virus for 1 hr followed by viral infection measured after 2 days by CCK-8 assay; assay type: functional, organism-based
# [5] = Cytotoxicity against chicken embryo fibroblasts assessed as reduction in cell viability after 2 days by CCK-8 assay; assay type: cell-based, Gallus gallus, Fibroblast
# Procedure, shortened: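 Chicken embryo fibroblasts grown 24 h at 37 °C, then exposed without virus to compounds dissolved in water and serially diluted 3-fold in DMEM. Incubation was at 37 °C under 5% CO₂, with viability read by CCK-8 at 2 days. CC₅₀, the concentration giving a 50% drop in viability, was fitted from the concentration curve.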
# Influenza A virus [6] = assay: Antiviral activity against influenza A virus chicken/china/1220/2012(H5N1) infected in chicken embryo fibroblasts assessed as effect on embryo survival at 10 mmol/L preincubated with virus for 1 hr followed by viral infection measured after […]; assay type: functional, organism-based
# Influenza A virus [7] = assay: Antiviral activity against influenza A virus chicken/china/1220/2012(H5N1) infected in chicken embryo fibroblasts assessed as effect on embryo survival at 2.5 mmol/L preincubated with virus for 1 hr followed by viral infection measured after […]; assay type: functional, organism-based
# Influenza A virus [8] = assay: Antiviral activity against influenza A virus chicken/china/1220/2012(H5N1) infected in chicken embryo fibroblasts assessed as effect on embryo survival at 0.625 mmol/L preincubated with virus for 1 hr followed by viral infection measured after […]; assay type: functional, organism-based
# Influenza A virus [9] = assay: Antiviral activity against influenza A virus chicken/china/1220/2012(H5N1) infected in chicken embryo fibroblasts assessed as effect on embryo survival at 0.15625 mmol/L preincubated with virus for 1 hr followed by viral infection measured after […]; assay type: functional, organism-based
# Influenza A virus [10] = assay: Antiviral activity against influenza A virus chicken/china/1220/2012(H5N1) infected in chicken embryo fibroblasts assessed as effect on embryo survival at 0.0390625 mmol/L preincubated with virus for 1 hr followed by viral infection measured after […]; assay type: functional, organism-based
# Influenza A virus [11] = assay: Antiviral activity against influenza A virus duck/Guangdong/674/2014(H5N6) infected in chicken embryo fibroblasts assessed as effect on embryo survival at 10 mmol/L preincubated with virus for 1 hr followed by viral infection measured after […]; assay type: functional, organism-based
# Influenza A virus [12] = assay: Antiviral activity against influenza A virus duck/Guangdong/674/2014(H5N6) infected in chicken embryo fibroblasts assessed as effect on embryo survival at 2.5 mmol/L preincubated with virus for 1 hr followed by viral infection measured after […]; assay type: functional, organism-based
# Influenza A virus [13] = assay: Antiviral activity against influenza A virus duck/Guangdong/674/2014(H5N6) infected in chicken embryo fibroblasts assessed as effect on embryo survival at 0.625 mmol/L preincubated with virus for 1 hr followed by viral infection measured after […]; assay type: functional, organism-based
# Influenza A virus [14] = assay: Antiviral activity against influenza A virus duck/Guangdong/674/2014(H5N6) infected in chicken embryo fibroblasts assessed as effect on embryo survival at 0.15625 mmol/L preincubated with virus for 1 hr followed by viral infection measured after […]; assay type: functional, organism-based
# Influenza A virus [15] = assay: Antiviral activity against influenza A virus duck/Guangdong/674/2014(H5N6) infected in chicken embryo fibroblasts assessed as effect on embryo survival at 0.0390625 mmol/L preincubated with virus for 1 hr followed by viral infection measured after […]; assay type: functional, organism-based
# T1 sequence (B4URF0 whole entry): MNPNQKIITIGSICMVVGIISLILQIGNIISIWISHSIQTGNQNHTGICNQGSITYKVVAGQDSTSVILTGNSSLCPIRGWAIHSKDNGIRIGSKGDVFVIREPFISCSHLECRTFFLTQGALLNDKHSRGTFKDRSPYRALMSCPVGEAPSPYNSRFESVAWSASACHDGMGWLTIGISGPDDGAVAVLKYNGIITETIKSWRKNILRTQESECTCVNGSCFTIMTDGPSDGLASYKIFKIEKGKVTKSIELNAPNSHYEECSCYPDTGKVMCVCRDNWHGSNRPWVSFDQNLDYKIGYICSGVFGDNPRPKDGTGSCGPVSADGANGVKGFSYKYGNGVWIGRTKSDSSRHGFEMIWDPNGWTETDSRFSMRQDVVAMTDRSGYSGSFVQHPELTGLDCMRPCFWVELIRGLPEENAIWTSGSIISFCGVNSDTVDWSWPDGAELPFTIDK
SMILES,IC50 (Neuraminidase [1]),IC50 (Neuraminidase [2]),also measured
CCC(CC)O[C@@H]1C=C(C(=O)NCc2ccc(C)cc2)C[C@H](N)[C@H]1NC(C)=O,2.91 µM,11 µM,–
CCC(CC)O[C@@H]1C=C(C(=O)Nc2ccc(N3CCOCC3=O)cc2)C[C@H](N)[C@H]1NC(C)=O,1.46 µM,2.27 µM,–
CCC(CC)O[C@@H]1C=C(C(=O)NCc2ccc(-c3cccs3)cc2)C[C@H](N)[C@H]1NC(C)=O,7.75 µM,10.9 µM,–
CCC(CC)O[C@@H]1C=C(C(=O)NCc2ccc(OC)cc2)C[C@H](N)[C@H]1NC(C)=O,> 40 µM,> 40 µM,–
CCC(CC)O[C@@H]1C=C(C(=O)NCc2ccc(F)cc2Cl)C[C@H](N)[C@H]1NC(C)=O,3.91 µM,19.4 µM,–
CCC(CC)O[C@@H]1C=C(C(=O)NCc2ccc(-c3ccccc3)cc2)C[C@H](N)[C@H]1NC(C)=O,0.96 µM,0.99 µM,–
CCC(CC)O[C@@H]1C=C(C(=O)NCc2ccc(Br)cc2)C[C@H](N)[C@H]1NC(C)=O,2.07 µM,6.01 µM,–
CCC(CC)O[C@@H]1C=C(C(=O)NCc2cccc(F)c2)C[C@H](N)[C@H]1NC(C)=O,5.09 µM,11.4 µM,–
CCC(CC)O[C@@H]1C=C(C(=O)NCc2ccc(F)cc2)C[C@H](N)[C@H]1NC(C)=O,0.94 µM,2.78 µM,–
CCC(CC)O[C@@H]1C=C(C(=O)N(C)CCc2cccc(F)c2)C[C@H](N)[C@H]1NC(C)=O,2.65 µM,2.51 µM,–
CCC(CC)O[C@@H]1C=C(C(=O)N[C@@H](C)C(=O)O)C[C@H](N)[C@H]1NC(C)=O,2.2 µM,1.28 µM,–
CCC(CC)O[C@@H]1C=C(C(=O)N[C@H](C(=O)O)C(C)C)C[C@H](N)[C@H]1NC(C)=O [listing 1 of 2 here],0.342 µM,0.304 µM,–
CCC(CC)O[C@@H]1C=C(C(=O)NCc2ccc(-c3ccsc3)cc2)C[C@H](N)[C@H]1NC(C)=O,29.8 µM,> 40 µM,–
CCC(CC)O[C@@H]1C=C(C(=O)N[C@H](C(=O)O)C(C)C)C[C@H](N)[C@H]1NC(C)=O [listing 2 of 2 here],0.135 µM,0.248 µM,–
CCC(CC)O[C@@H]1C=C(C(=O)NCc2ccccc2F)C[C@H](N)[C@H]1NC(C)=O,6.26 µM,14.7 µM,–
CCC(CC)O[C@@H]1C=C(C(=O)NCc2cc(F)cc(F)c2)C[C@H](N)[C@H]1NC(C)=O,2.22 µM,10.4 µM,–
CCC(CC)O[C@@H]1C=C(C(=O)N[C@@H](C(=O)O)C(C)C)C[C@H](N)[C@H]1NC(C)=O,0.0883 µM,0.0967 µM,EC50 (Influenza A virus [3]): 4.26 µM; EC50 (Influenza A virus [4]): 1.31 µM; CC50 at 48 h [5]: > 1000 µM; Activity (Influenza A virus [6]): Active; Activity (Influenza A virus [7]): inactive; Activity (Influenza A virus [8]): inactive; Activity (Influenza A virus [9]): inactive; Activity (Influenza A virus [10]): inactive; Activity (Influenza A virus [11]): Active; Activity (Influenza A virus [12]): inactive; Activity (Influenza A virus [13]): inactive; Activity (Influenza A virus [14]): inactive; Activity (Influenza A virus [15]): inactive
CCC(CC)O[C@@H]1C=C(C(=O)NCc2ccccc2)C[C@H](N)[C@H]1NC(C)=O,9.87 µM,19.9 µM,–
CCC(CC)O[C@@H]1C=C(C(=O)NCCc2cccc(F)c2)C[C@H](N)[C@H]1NC(C)=O,15.2 µM,32.5 µM,–
CCC(CC)O[C@@H]1C=C(C(=O)NCc2ccc(C(F)(F)F)cc2)C[C@H](N)[C@H]1NC(C)=O,10.9 µM,8.78 µM,–
CCC(CC)O[C@@H]1C=C(C(=O)NCc2cccc(Cl)c2)C[C@H](N)[C@H]1NC(C)=O,3.02 µM,7.86 µM,–
CCC(CC)O[C@@H]1C=C(C(=O)O)C[C@H](N)[C@H]1NC(C)=O [OSELTAMIVIR CARBOXYLATE],–,–,EC50 (Influenza A virus [3]): 1.35 µM; EC50 (Influenza A virus [4]): 0.73 µM; CC50 at 48 h [5]: > 1000 µM; Activity (Influenza A virus [9]): inactive; Activity (Influenza A virus [10]): inactive; Activity (Influenza A virus [11]): inactive; Activity (Influenza A virus [12]): inactive; Activity (Influenza A virus [13]): inactive; Activity (Influenza A virus [14]): inactive; Activity (Influenza A virus [15]): inactive
CCC(CC)O[C@@H]1C=C(C(=O)NCC(=O)O)C[C@H](N)[C@H]1NC(C)=O,2.53 µM,2.16 µM,–
CCC(CC)O[C@@H]1C=C(C(=O)NCCc2ccccc2F)C[C@H](N)[C@H]1NC(C)=O,3.17 µM,5.12 µM,–
CCC(CC)O[C@@H]1C=C(C(=O)Nc2ccc(F)cc2)C[C@H](N)[C@H]1NC(C)=O,11.7 µM,16.3 µM,–
CCC(CC)O[C@@H]1C=C(C(=O)NCCN2CCOCC2)C[C@H](N)[C@H]1NC(C)=O,4.24 µM,12.1 µM,–
C=CCNC(=O)C1=C[C@@H](OC(CC)CC)[C@H](NC(C)=O)[C@@H](N)C1,5.03 µM,0.41 µM,–
CCC(CC)O[C@@H]1C=C(C(=O)N[C@H](C)C(=O)O)C[C@H](N)[C@H]1NC(C)=O,1.35 µM,1.07 µM,–
